{"data": "Measurements collected from several papers", "target": "Cannabinoid receptor 1 (CNR1, Homo sapiens, UniProt P21554)", "note": "Compare with care: the assays were run in different laboratories."}
{"Compound": "CCOC(=O)C(CC)(CCCSCCOCCOCCOCCOCCNC(=O)OC(C)(C)C)NC(=O)c1ccc(C2CC2)c(Cc2ccc(F)cc2)n1 (centres unmarked)", "assay": "ligand displacement, radioligand", "conditions": "cell membranes", "measurement": "Ki", "value": "731 nM"}
{"Compound": "C/C(N)=N\\C(=N/S(=O)(=O)c1ccc(C(F)(F)F)cc1)N1C[C@H](c2ccccc2)C(c2ccc(Cl)cc2)=N1", "assay": "ligand displacement, radioligand", "measurement": "Ki", "value": "1.2 nM"}
{"Compound": "CCCCCn1cc(C(=O)C2C(C)(C)C2(C)C)c2ccccc21", "assay": "GTPγS binding, agonist, radiometric", "conditions": "cell membranes", "measurement": "EC50", "value": "98 nM"}
{"Compound": "CCCCCn1nc(C(=O)N[C@H](C(N)=O)C(C)C)c2ccccc21", "assay": "calcium signal, agonist", "measurement": "EC50", "value": "3.63 nM"}
{"Compound": "CCOC(=O)[C@H](CSC)NC(=O)c1ccc(C2CC2)c(Cc2ccc(F)cc2)n1", "assay": "ligand displacement, radioligand", "conditions": "cell membranes", "measurement": "Ki", "value": "19 nM"}
{"Compound": "CCCCCc1cc(O)c(C/C=C(\\C)CCC2OC2(C)C)c(O)c1 (centres unmarked)", "assay": "ligand displacement, radioligand", "conditions": "cell membranes", "measurement": "Ki", "value": "> 10000 nM"}
{"Compound": "Cc1ccc(OC(C)(C)C(=O)N[C@@H](C)[C@@H](Cc2ccc(OCCF)cc2)c2cccc(C#N)c2)nc1", "assay": "ligand displacement, radioligand", "measurement": "Ki", "value": "0.1 nM"}
{"Compound": "CCOC(=O)C(CCCOC)NC(=O)c1ccc(C2CC2)c(Cc2ccc(F)cc2)n1 (centres unmarked)", "assay": "ligand displacement, radioligand", "conditions": "cell membranes", "measurement": "Ki", "value": "99 nM"}
{"Compound": "CCCc1cc(O)c2c(c1)OC(C)(C)[C@@H]1CCC(C)=C[C@@H]21", "assay": "ligand displacement, radioligand", "conditions": "cell membranes", "measurement": "Ki", "value": "22 nM"}
{"Compound": "CC(C)C(NC(=O)c1nn(Cc2ccc(F)cc2)c2ccccc12)C(N)=O (centres unmarked)", "assay": "calcium signal, agonist", "measurement": "EC50", "value": "3.44 nM"}
{"Compound": "CCCCCc1cc2c(c(O)c1C(=O)O)C1C=C(C)CCC1C(C)(C)O2 (centres unmarked)", "assay": "ligand displacement, radioligand", "conditions": "cell membranes", "measurement": "Ki", "value": "1290 nM"}
{"Compound": "CCCCC/C=C\\C/C=C\\C/C=C\\C/C=C\\CCCC(=O)NCCCl", "assay": "ligand displacement, radioligand", "conditions": "cell membranes", "measurement": "Ki", "value": "0.74 nM"}
{"Compound": "CCOC(=O)C(CC)(CCCSCCOCCOCCNc1ccc([N+](=O)[O-])c2nonc12)NC(=O)c1ccc(C2CC2)c(Cc2ccc(F)cc2)n1 (racemic)", "assay": "cAMP, agonist", "measurement": "EC50", "value": "600 nM"}
{"Compound": "CCCCCc1cc(O)c(C/C=C(\\C)CCC=C(C)C)c(O)c1C(=O)O", "assay": "ligand displacement, radioligand", "conditions": "cell membranes", "measurement": "Ki", "value": "4530 nM"}
